Activity calls are given as the source filed them. The calls are words filed in the database; no cut-off is given here.

The target of data set [1] is T1, Ornithine decarboxylase (Rattus norvegicus) (UniProt P09057).
T1 sequence (whole entry): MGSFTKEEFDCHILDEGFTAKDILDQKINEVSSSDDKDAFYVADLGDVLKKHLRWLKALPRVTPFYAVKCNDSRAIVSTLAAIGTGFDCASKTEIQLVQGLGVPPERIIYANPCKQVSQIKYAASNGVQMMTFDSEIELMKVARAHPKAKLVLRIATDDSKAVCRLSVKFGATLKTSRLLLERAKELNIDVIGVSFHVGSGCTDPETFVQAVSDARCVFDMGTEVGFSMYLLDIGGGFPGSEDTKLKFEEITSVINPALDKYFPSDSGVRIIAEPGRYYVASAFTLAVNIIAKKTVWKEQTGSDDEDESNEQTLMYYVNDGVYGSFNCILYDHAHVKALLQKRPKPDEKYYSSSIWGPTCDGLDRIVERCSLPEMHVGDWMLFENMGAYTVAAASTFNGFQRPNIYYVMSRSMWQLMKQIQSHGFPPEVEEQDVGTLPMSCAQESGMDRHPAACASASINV
As to the kind of experiment: Inhibition of rat prostate ornithine decarboxylase at 10 mM. The settings on record: Prostate gland.

Data set [2] has as its target T1, Ornithine decarboxylase (Rattus norvegicus). As to the kind of experiment: Competitive inhibition of rat liver ornithine decarboxylase using DL-[1-14C]ornithine as substrate at 4 mM after 1 hr by dixon plot analysis.
The target of data set [3] is T2, Ornithine decarboxylase (Bos taurus, UniProt P27117).
T2 sequence (P27117 whole entry): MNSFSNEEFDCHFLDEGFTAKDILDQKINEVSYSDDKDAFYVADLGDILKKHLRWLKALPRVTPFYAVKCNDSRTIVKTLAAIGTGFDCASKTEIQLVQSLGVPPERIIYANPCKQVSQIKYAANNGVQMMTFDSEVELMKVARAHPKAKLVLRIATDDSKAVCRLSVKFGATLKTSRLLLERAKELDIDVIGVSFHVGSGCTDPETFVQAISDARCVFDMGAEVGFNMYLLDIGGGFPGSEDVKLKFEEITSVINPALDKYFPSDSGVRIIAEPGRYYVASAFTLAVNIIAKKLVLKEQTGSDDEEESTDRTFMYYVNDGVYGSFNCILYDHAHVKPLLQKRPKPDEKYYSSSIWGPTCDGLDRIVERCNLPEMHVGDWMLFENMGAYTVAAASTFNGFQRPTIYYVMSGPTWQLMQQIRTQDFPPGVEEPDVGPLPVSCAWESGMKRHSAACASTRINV
As to the kind of experiment: Competitive inhibition of bull prostate ornithine decarboxylase using DL-[1-14C]ornithine as substrate after 1 hr by dixon plot analysis. Also on record: species or system Prostate gland. In a few lines: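 Bull prostate ODC purified ~fourfold: homogenized at 4 °C in Tris-HCl 10 mM pH 7.2, sucrose, EDTA, DTT 5 mM, PLP 0.1 mM; 20000g and 105000g spins, 20–50% (NH4)2SO4 cut, dialysis. Assay in 0.95 mL Tris-HCl pH 7.2 with PLP 0.1 µmol, DTT 5 µmol, DL-[1-14C]ornithine 0.043 µmol, L-ornithine 0.8 µmol; 14CO2 counted after 1 h at 37 °C; KI from Dixon plots, least-squares fit.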

The target in data set [4] is T3, Ornithine decarboxylase (Rattus norvegicus, UniProt P09057).
T3 sequence (P09057 whole entry): T1 sequence (whole entry)
As to the kind of experiment: Competitive inhibition of rat liver ornithine decarboxylase using DL-[1-14C]ornithine as substrate after 1 hr by dixon plot analysis. Summed up: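 ODC from livers of rats given thioacetamide 18 h before sacrifice, ~tenfold purified by acid treatment at pH 4.6. Incubation: sodium phosphate pH 7.1, PLP 0.1 µmol, DTT 5 µmol, DL-[1-14C]ornithine 0.043 µmol plus L-ornithine 0.8 µmol in 0.95 mL; 14CO2 release after 1 h at 37 °C; KI from Dixon plots by least-squares fit.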

The target in data set [5] is T3, Ornithine decarboxylase. As to the kind of experiment: Competitive inhibition of ornithine decarboxylase in rat HTC cells using DL-[1-14C]ornithine as substrate after 1 hr by dixon plot analysis. It is filed as cell-based. Summed up: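 HTC hepatoma cell ODC; sodium phosphate pH 7.1 assay with PLP 0.1 µmol, DTT 5 µmol, DL-[1-14C]ornithine 0.043 µmol, L-ornithine 0.8 µmol, final 0.95 mL; enzyme added to start; 14CO2 measured after 1 h at 37 °C. KI from Dixon plots, or for some values from ID50 at ornithine equal to KM, taking KI = ID50/2.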

Data set [6] in a line: Binding affinity to pyridoxal-phosphate.
Data set [7] addresses T1, Ornithine decarboxylase (Rattus norvegicus). As to the kind of experiment: Competitive inhibition of rat liver ornithine decarboxylase using DL-[1-14C]ornithine as substrate at 1 mM after 1 hr by dixon plot analysis.
In data set [8] the target is Ornithine decarboxylase (Bos taurus). As to the kind of experiment: Inhibition of bull prostate ornithine decarboxylase.
Data set [9] deals with T3, Ornithine decarboxylase. As to the kind of experiment: Competitive inhibition of Sprague-Dawley rat prostate ornithine decarboxylase using DL-[1-14C]ornithine as substrate by liquid scintillation counting analysis. Set-up: species or system Prostate gland.
Data set [10] has as its target T1, Ornithine decarboxylase (Rattus norvegicus). As to the kind of experiment: Competitive inhibition of rat liver ornithine decarboxylase using DL-[1-14C]ornithine as substrate at 0.25 mM after 1 hr by dixon plot analysis.
Data set [11] shares this target. As to the kind of experiment: Competitive inhibition of ornithine decarboxylase in rat HTC cells using DL-[1-14C]ornithine as substrate at 1 mM after 1 hr by dixon plot analysis. The data set is classed as cell-based.

In the case of `NCCC[C@@H](N)C(=O)O`, the inhibition (in general, the relative decrease from the control value, in per cent) in [1] was 25%.
For `CC(N)(CCCCN)C(=O)O` (racemic), the inhibition result in [2] is “inactive”.
For `CC(N)(CCCNCCCN)C(=O)O` (racemic; 8), the affinity in data set [3], expressed as Ki, was 5500 µM.
With `N[C@H]1CC[C@](N)(C(=O)O)CC1`, the Ki in data set [4] and in [5] (read-out: Ki) was 70 µM in each case.
In the case of `NCCC[C@H](N)C(=O)O` [ORNITHINE], the Kd (in general, the free concentration of one partner at which half of the binding sites on the other are occupied at equilibrium, for simple one-to-one binding) in [6] came out at 1250 µM.
Turning to `CC(N)(CCCN)C(=O)O` (racemic), the Ki in [4] and in [5] (read-out: Ki) was 40 µM each time.
As to `CC(N)(CCN)C(=O)O` (racemic), the inhibition result in data set [2] is “inactive”.
Consider `NCCCC(N)(CO)C(=O)O` (racemic), for which the inhibition result in data set [7] is “inactive”.
As for `NC/C=C/C(N)C(=O)O` (racemic), the Ki – broadly, a dissociation constant, usually derived from enzyme kinetics or from competition with a known ligand – in data set [8] stood at 4400 µM.
In the case of `CC(N)(CCCNCCCN)C(=O)O` (racemic; 3), the Ki was 4400 µM in [3] and “Not Active” in [5] (htc). In addition, the dissociation constant (Kd) in [6] amounted to 900 µM.
Take `CN(C)CCCC(C)(N)C(=O)O` (racemic): the inhibition result in data set [7] was “inactive”.
For `C[C@](N)(CCCN)C(=O)O`, the figures for the Ki in [4], in [3] and in data set [5] (read-out: Ki) were 19 µM, 20 µM and 20 µM, respectively. In data set [6], this molecule had a Kd of 2350 µM.
Turning to `NCCCC(N)c1nnn[nH]1` (centres undefined), the Ki in data set [4] worked out at 120 µM; in data set [3], 70 µM; in [5] (read-out: Ki) it was 140 µM.
Consider `NCCCCN` [PUTRESCINE], for which, in [6], the Kd turned out to be 800 µM.
As to `CNCCCC(C)(N)C(=O)O` (racemic), the Ki in data set [4] is 500 µM; in [3], 740 µM. In addition, in [6], binding was put at a Kd of 5360 µM.
With `C[C@@](N)(CCCN)C(=O)O`, the Ki in [4] was determined as 1300 µM; in data set [3] it was 1000 µM; in data set [5] (read-out: Ki), 1050 µM.
For `NCCCCNCCCN` [SPERMIDINE], the values for the Ki in data set [3] and in data set [9] were 3000 µM and 2700 µM, respectively. Further, the Kd in data set [6] was found to be 700 µM.
`N[C@H]1CC[C@@](N)(C(=O)O)CC1`: the inhibition entry in data set [10] was “inactive”.
Turning to `NCCC(O)C(N)C(=O)O` (racemic), the inhibition result in data set [11] was “inactive”.

The values are drawn from ChEMBL document CHEMBL3243972, “Analogues of ornithine as inhibitors of ornithine decarboxylase. New deductions concerning the topography of the enzyme's active site” (J Med Chem, 1978).
